ChEMBL document CHEMBL3627612, “Hirsutinolide Series Inhibit Stat3 Activity, Alter GCN1, MAP1B, Hsp105, G6PD, Vimentin, TrxR1, and Importin α-2 Expression, and Induce Antitumor Effects against Human Glioma” (J Med Chem, 2015)
Active and inactive are the calls of the source. The rule behind the calls is not given here.

Key:
[1] = Cytotoxicity against mouse V-Src -transformed NIH/3T3 cells at 1 uM by trypan blue exclusion with phase contrast microscopy; format: cell-based; settings: nih3t3, 1 µM
[2] = Cytotoxicity against mouse V-Src -transformed NIH/3T3 cells at 2.5 uM by trypan blue exclusion with phase contrast microscopy; format: cell-based; settings: nih3t3, 2.5 µM
[3] = Cytotoxicity against mouse NIH/3T3 cells at 2.5 uM by trypan blue exclusion with phase contrast microscopy; format: cell-based; settings: nih3t3, 2.5 µM
[4] = Cell cycle arrest in human U251MG cells assessed as accumulation at G2/M phase at 5 uM for 15 hrs by flow cytometry; format: functional, cell-based; settings: U-251
[5] = system: U-251; assay: Induction of apoptosis in human U251MG cells assessed as PARP level at 8 uM after 24 to 48 hrs by immunoblot analysis; format: functional, cell-based
[6] = system: U-251; assay: Induction of apoptosis in human U251MG cells assessed as cleaved caspase 3 level at 8 uM after 24 to 48 hrs by immunoblot analysis; format: functional, cell-based
[7] = target: Stalled ribosome sensor GCN1 (Homo sapiens) (UniProt Q92616); assay: Decrease in GCN1 expression in human U251MG cells at 5 uM for 1 hr by mass spectrometry relative to control; format: functional, cell-based; settings: U-251
Sequence of Stalled ribosome sensor GCN1 (Homo sapiens) (Q92616 whole entry): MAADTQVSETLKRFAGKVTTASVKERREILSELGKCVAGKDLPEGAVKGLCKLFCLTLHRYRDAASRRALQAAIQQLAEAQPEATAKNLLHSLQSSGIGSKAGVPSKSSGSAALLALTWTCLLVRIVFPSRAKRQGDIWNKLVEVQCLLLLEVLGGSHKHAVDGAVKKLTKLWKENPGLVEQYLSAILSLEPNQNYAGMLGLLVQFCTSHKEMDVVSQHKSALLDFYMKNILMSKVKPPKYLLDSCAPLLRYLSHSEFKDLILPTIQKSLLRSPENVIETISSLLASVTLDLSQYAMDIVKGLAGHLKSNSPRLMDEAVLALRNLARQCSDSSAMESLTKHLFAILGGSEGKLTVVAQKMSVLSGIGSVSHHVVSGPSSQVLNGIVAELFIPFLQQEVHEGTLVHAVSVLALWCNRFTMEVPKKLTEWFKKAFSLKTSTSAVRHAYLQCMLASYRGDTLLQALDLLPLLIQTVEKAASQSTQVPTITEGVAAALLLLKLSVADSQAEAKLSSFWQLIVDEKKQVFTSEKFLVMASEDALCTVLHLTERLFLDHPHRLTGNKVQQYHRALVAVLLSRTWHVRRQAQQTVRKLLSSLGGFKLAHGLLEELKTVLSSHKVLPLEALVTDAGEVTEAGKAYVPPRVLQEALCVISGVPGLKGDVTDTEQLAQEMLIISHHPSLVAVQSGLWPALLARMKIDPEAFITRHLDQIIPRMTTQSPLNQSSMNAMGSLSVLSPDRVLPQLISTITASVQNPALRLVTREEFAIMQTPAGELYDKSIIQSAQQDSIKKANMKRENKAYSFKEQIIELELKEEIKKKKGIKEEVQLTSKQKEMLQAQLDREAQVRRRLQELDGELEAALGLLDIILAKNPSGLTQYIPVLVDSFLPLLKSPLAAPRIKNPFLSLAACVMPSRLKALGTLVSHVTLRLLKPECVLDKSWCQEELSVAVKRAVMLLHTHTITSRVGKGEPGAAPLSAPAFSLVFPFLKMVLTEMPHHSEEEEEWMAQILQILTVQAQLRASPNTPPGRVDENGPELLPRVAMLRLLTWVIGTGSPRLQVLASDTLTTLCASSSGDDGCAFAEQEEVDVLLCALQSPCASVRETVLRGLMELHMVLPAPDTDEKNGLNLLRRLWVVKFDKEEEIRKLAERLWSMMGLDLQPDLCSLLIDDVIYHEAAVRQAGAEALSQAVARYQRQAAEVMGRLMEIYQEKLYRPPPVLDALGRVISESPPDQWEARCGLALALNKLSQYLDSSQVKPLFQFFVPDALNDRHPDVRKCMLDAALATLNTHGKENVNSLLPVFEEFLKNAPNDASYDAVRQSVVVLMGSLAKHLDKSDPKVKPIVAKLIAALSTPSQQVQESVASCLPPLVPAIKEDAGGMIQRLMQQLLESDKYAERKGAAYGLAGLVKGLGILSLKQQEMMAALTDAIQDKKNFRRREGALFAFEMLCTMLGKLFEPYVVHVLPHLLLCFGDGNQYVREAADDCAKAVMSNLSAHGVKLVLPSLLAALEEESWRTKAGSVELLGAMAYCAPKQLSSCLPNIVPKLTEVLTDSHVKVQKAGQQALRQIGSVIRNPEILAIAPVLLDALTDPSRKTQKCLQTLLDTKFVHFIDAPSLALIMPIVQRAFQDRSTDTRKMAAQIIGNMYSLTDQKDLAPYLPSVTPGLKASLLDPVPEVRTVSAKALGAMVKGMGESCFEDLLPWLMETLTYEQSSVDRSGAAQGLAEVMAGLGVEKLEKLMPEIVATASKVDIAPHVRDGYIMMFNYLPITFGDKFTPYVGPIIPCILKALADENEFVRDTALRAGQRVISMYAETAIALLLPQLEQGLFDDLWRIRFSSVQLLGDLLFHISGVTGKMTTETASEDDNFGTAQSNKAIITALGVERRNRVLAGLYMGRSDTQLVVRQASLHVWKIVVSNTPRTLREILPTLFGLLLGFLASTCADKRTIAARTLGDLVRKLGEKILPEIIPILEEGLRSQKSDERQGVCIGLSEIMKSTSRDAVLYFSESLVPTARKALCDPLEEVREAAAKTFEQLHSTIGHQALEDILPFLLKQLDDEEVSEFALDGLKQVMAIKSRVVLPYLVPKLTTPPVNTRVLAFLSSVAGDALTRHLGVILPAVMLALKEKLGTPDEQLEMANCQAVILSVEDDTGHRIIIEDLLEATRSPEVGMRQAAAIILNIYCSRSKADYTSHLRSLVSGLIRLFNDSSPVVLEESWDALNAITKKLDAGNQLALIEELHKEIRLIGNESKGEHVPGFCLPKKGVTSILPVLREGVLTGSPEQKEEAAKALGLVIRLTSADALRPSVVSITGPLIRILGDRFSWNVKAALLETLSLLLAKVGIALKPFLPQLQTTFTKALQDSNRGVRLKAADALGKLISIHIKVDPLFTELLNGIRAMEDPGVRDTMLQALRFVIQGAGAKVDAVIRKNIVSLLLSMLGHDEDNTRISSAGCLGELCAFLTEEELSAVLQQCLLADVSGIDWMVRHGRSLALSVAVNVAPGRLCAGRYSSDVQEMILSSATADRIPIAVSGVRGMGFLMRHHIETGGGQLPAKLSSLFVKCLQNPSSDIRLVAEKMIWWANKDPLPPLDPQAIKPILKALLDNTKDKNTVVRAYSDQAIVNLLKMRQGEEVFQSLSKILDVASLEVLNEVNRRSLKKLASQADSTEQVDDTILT
Summary of the method: (§1)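 U251MG cells treated 1 h with 5 μM compound; whole-cell lysates analyzed by global proteomics mass spectrometry; protein levels expressed relative to DMSO-treated cells.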

[8] = target: Signal transducer and activator of transcription 3 (Mus musculus) (UniProt P42227); assay: Inhibition of Stat3 dimer DNA binding activity in mouse NIH3T3/vSrc nuclear extract at 10 uM preincubated for 30 mins followed by addition of radiolabeled probe hSIE for 30 mins by EMSA in presence of 50 uM Cys
Sequence of Signal transducer and activator of transcription 3 (Mus musculus) (P42227 whole entry): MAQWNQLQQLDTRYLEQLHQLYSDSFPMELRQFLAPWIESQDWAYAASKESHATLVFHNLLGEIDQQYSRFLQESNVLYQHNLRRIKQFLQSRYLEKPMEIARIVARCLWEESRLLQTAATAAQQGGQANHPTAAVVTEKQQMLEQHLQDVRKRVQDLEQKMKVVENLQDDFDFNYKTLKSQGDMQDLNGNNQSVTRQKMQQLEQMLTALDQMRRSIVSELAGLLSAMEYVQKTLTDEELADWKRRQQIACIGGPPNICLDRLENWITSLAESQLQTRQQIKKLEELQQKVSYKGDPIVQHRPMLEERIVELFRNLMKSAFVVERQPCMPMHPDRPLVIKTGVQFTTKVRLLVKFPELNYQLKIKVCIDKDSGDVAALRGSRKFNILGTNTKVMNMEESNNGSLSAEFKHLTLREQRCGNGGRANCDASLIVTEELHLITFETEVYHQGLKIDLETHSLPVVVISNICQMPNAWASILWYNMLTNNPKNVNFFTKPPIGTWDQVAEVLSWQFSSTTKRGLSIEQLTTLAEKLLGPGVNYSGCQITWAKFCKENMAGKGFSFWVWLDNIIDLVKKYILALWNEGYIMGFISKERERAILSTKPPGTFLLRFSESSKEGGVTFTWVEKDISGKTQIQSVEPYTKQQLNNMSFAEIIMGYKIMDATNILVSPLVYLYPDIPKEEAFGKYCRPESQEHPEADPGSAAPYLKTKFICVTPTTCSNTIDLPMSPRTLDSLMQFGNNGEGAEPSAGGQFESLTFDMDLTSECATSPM

[9] = Cytotoxicity against mouse NIH/3T3 cells after 72 hrs by cyquant cells; format: cell-based; settings: NIH3T3, 72 h
Summary of the method: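 CyQuant proliferation assay after 72 h compound exposure of cultured cells; relative viability normalized to DMSO-treated control; IC50 values derived. Glioma lines grown in RPMI or DMEM with 10% FBS and 1% nonessential amino acids.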

[10] = target: T1, Signal transducer and activator of transcription 3 (Homo sapiens, UniProt P40763); assay: Inhibition of Stat3 activity in human U251MG cells assessed as decrease in Bcl-2 expression at 5 uM after 24 hrs by immunoblot analysis; format: cell-based; settings: U-251
T1 sequence (P40763 whole entry): as the sequence (P42227 whole entry) above, with D760E counted along it
Summary of the method: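 U251MG cells treated with 5 μM compound for 0–24 h. Whole-cell lysates immunoblotted for pStat3, Stat3, c-Myc, Bcl-2, Bcl-xL, Mcl-1, GAPDH. Control was 0.025% DMSO.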

[11] = target: Heat shock protein 105 kDa (Homo sapiens) (UniProt Q92598); assay: Decrease in Hsp105 expression in human U251MG cells at 5 uM for 1 hr by mass spectrometry relative to control; format: functional, cell-based; settings: U-251; summary of the method: as §1
Sequence of Heat shock protein 105 kDa (Homo sapiens) (Q92598 whole entry): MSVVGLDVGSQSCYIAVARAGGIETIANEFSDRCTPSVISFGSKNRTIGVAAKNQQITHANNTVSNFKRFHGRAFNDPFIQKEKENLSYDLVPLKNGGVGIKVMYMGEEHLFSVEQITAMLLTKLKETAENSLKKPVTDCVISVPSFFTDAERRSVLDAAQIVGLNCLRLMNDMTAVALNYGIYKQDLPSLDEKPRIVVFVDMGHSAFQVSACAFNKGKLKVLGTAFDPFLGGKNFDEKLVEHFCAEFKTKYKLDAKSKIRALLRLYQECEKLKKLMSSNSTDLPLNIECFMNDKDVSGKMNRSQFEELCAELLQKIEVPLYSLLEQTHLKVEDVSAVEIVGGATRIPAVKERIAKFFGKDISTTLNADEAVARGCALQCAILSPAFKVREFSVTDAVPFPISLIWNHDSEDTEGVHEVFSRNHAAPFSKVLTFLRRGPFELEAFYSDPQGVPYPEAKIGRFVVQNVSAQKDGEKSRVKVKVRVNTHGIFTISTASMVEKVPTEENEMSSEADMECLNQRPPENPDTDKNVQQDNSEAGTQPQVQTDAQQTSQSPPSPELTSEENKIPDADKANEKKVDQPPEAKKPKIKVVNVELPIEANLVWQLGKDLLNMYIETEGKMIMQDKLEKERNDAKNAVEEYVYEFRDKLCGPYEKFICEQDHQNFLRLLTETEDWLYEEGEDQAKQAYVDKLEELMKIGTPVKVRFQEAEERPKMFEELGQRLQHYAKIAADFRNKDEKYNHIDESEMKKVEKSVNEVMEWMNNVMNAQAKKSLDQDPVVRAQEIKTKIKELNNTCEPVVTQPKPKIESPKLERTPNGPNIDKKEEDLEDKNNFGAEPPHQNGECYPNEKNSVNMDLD

[12] = Decrease in vimentin expression in human U251MG cells at 5 uM for 1 hr by mass spectrometry relative to control; format: functional, cell-based; settings: U-251
Summary of the method: (§2)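 Global proteomic mass spectrometry of lysates from U251MG cells treated 1 h with 5 μM compound; protein levels expressed relative to DMSO-treated cells.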

[13] = Decrease in TNAP2 expression in human U251MG cells at 5 uM for 1 hr by mass spectrometry relative to control; format: functional, cell-based; settings: U-251; summary of the method: as §2
[14] = target: T1, Signal transducer and activator of transcription 3; assay: Inhibition of Stat3 phosphorylation in human U251MG cells transfected with Stat3 flag-tagged N-terminal domain at 5 uM after 1.5 hrs by immunoblot analysis; format: cell-based; settings: U-251
Summary of the method: (§3)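 U251MG cells transiently transfected with 7.5–21 μg FLAG-Stat3 NTD, CCD, DBD or CTD plasmid, or pcDNA3 mock. Re-seeded 24 h later; after another 18 h, treated with or without 5 μM compound for 1.5 h. Whole-cell lysates immunoblotted for FLAG, pY705Stat3, Stat3, GAPDH. 0.025% DMSO control. Representative of 2 independent determinations.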

[15] = target: T1, Signal transducer and activator of transcription 3; assay: Inhibition of Stat3 phosphorylation in human U251MG cells transfected with Stat3 flag-tagged C-terminal domain at 5 uM after 1.5 hrs by immunoblot analysis; format: cell-based; settings: U-251; summary of the method: as §3

Row | fold change (FC) [7] | inhibition [8] | inhibition [10] | fold change (FC) [11] | inhibition [14] | inhibition [15] | Structure (SMILES) | Activity [1] | Activity [2] | Activity [3] | Activity [4] | Activity [5] | Activity [6] | IC50 [9] [µM] | fold change (FC) [12] | fold change (FC) [13]
1 | 0.555 | Active | – | – | – | – | C/C=C(\C)C(=O)OCC1=C2/C(=C\[C@@]3(C)CC[C@](O)(O3)[C@H](C)C[C@@H]2O)OC1=O | Toxic | Toxic | Non-toxic | Active | inactive | inactive | – | – | –
2 | – | – | Active | 0.501 | Active | Active | C/C=C(\C)C(=O)O[C@H]1C[C@@H](C)[C@]2(O)CC[C@](C)(/C=C3/OC(=O)C(COC(C)=O)=C31)O2 | – | – | – | – | – | – | 2 | 0.308 | 0.449
